From paper PMC6407750 (Targeted Oncology, 2019)
Read-outs that look alike come from different tables or passages of the source. Each block holds one compound with its values, some of them ahead of it.

How the values were obtained:
[1] = format: in vivo, human; settings: for AUC(0-inf): AUC0–∞,obs; for Tmax: median [range]
Summary of the method: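 Sixteen advanced solid tumour patients were enrolled. Each received a single oral 200 mg tablet after an overnight fast, either with ~240 mL water or directly after a ~950 kcal high-fat breakfast eaten within 30 min. No food was given for 4 h. Order was randomized, with a 7-day washout. Plasma was sampled predose and 0.5–48 h and measured by LC–MS/MS (detection limit 1 nM). Parameters were derived by non-compartmental analysis, with adjusted geometric mean ratios and 90% CI.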

[2] = single dose, primarily Caucasian subjects, fasted state; cited from earlier work
[3] = format: in vivo, human; settings: single 200 mg dose; for AUC(0-inf) / Cmax / half-life: human, plasma, oral, 200 mg; for AUC(0-inf): AUC0–∞,obs; for AUC(0-inf) / Cmax: adjusted geometric mean; for half-life: t½, geometric mean [coefficient of variation (%)]
Summary of the method: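 Sixteen advanced solid tumour patients, fasted overnight and for 4 h post-dose, received 200 mg as an intact tablet or as the uncrushed tablet shaken to full dispersion in 20 mL of sucralose 4 mg/mL, menthol 2 mg/mL and benzoic acid 1 mg/mL, undiluted. Order was randomized, with a 7-day washout. Plasma was sampled predose to 48 h by LC–MS/MS. Analysis was non-compartmental, with adjusted geometric mean ratios and 90% CI.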

[4] = administered with food compared to a fasted state; cited from earlier work
[5] = single 200 mg tablet, fed versus fasted

t½ ([1]; fasted, single 200 mg tablet, geometric mean [coefficient of variation (%)], n=15): 18.0 (22.6) h
Cmax ([1]; fed, single 200 mg tablet, plasma, adjusted geometric mean): 1640 nM
Cmax ([1]; human, plasma, oral, 200 mg): 1870 nM
half-life ([1]; human, plasma, oral, 200 mg): 18 h
AUC(0-inf) ([1]; human, plasma, oral, 200 mg, fasted, single 200 mg tablet, adjusted geometric mean): 39.9 µM·h
AUC(0-inf) ([1]; human, plasma, oral, 200 mg, fed, single 200 mg tablet, adjusted geometric mean): 39.2 µM·h
Tmax ([1]; human, plasma, oral, 200 mg, fasted, single 200 mg tablet, n=15): 3 h
Tmax ([1]; human, plasma, oral, 200 mg, fed (high-calorie meal), single 200 mg tablet, n=15): 4 h
tmax and t½ after a high-calorie meal compared with fasted patients ([1]; single 200 mg tablet): not different
AUC0-tz adjusted GMR (90% CI) [fed/fasted] [1, 5]: 92.46 (74.24–115.16) %
AUC0–∞,obs adjusted GMR (90% CI) [fed/fasted] [1, 5]: 98.17 (78.53–122.74) %
Cmax adjusted GMR (90% CI) [fed/fasted] [1, 5]: 87.34 (71.04–107.38) %
AUC(0-inf) ([3]; liquid dispersion, fasted): 31.5 µM·h
AUC(0-inf) ([3]; tablet, fasted): 32 µM·h
Cmax ([3]; liquid dispersion, fasted): 1610 nM
Cmax ([3]; tablet, fasted): 1720 nM
half-life ([3]; liquid dispersion, fasted): 18.4 h
half-life ([3]; tablet, fasted): 19.5 h
AUC0-tz adjusted GMR (90% CI) [tablet/liquid] ([3]; fasted): 99.98 (92.28–108.33) %
AUC0–∞,obs adjusted GMR (90% CI) [tablet/liquid] ([3]; fasted): 101.65 (93.57–110.42) %
Cmax adjusted GMR (90% CI) [tablet/liquid] ([3]; fasted): 107.15 (98.79–116.22) %
tmax and t½, effect of dispersing in a liquid ([3]; liquid dispersion vs tablet): not affected
Structure (SMILES): COc1cc(C(=O)NC2CCN(C)CC2)c(F)cc1Nc1ncc(C(F)(F)F)c(Oc2cccc3c2C(=O)N(C)C3)n1 [BI 853520]
observed terminal half-life (t½) [2]: 19 h

Structure (SMILES): C[C@]12CC[C@H](O)CC1=CC[C@@H]1[C@@H]2CC[C@]2(C)C(c3cccnc3)=CC[C@@H]12 [abiraterone]
increase in the area under the plasma concentration–time curve (AUC) [4]: 1000%
